Source: ChEMBL document CHEMBL5154824, “Design and synthesis of multifunctional microtubule targeting agents endowed with dual pro-apoptotic and anti-autophagic efficacy” (Eur J Med Chem, 2022)
Converted amounts (≈) assume the structure as drawn. The source made the active and inactive calls. No cut-off for these calls is given here.

Assays:
[1] = tested on: HL-60; assay: Induction of autophagy in human HL-60 cells assessed as increase in LC3-II protein level at 10 uM in presence of chloroquine […] by Immunoblotting analysis; type: functional, cell-based
[2] = Aqueous solubility of the compound in pH 3 measured after 24 hrs by HPLC/DAD/UV analysis; type: physicochemical; details: aqueous solution at pH 3, pH 3
In short: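 Solubility in aqueous buffer at pH 3, measured by HPLC after 24 h.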

[3] = Mutagenicity in Salmonella typhimurium TA98 in presence of rat liver S9 fraction at 0.3 to 60 uM by AMES test; type: toxicity, subcellular; details: salmonella enterica subsp. enterica serovar typhimurium, s9, 60 µM; dose 0.3-60 µM
[4] = tested on: HeLa; assay: Induction of autophagy in human HeLa cells assessed as increasing number of autophagosomes at 1 to 10 uM incubated for 3 hrs with HBSS medium by immunofluorescence based laser scanning confocal microscopic analysis; type: functional, cell-based; details: dose 1-10 µM
In short: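 HeLa cells were treated in HBSS at 1 or 10 μM, with BafA1 300 nM as reference, for 3 h. After fixation in ice-cold methanol, LC3 and LAMP1 were immunostained. Laser scanning confocal microscopy assessed autophagosome number and LC3/LAMP1 colocalisation.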

[5] = Cytotoxicity against human TR146 cells assessed as reduction in cell viability measured after 48 hrs by alamar blue viability assay; type: functional, cell-based; details: TR146, 48 h
In short: (§1)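 Oral squamous carcinoma cells were exposed for 48 h to at least 8 increasing concentrations. Viability was read by AlamarBlue. IC50 is the concentration that halves viability, taken as the mean ± SD of at least three independent experiments.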

[6] = biological target: Nuclear factor NF-kappa-B complex (Homo sapiens) (UniProt Q00653+P19838+Q04206); assay: Inhibition of NF-kappaB phosphorylation in human HL-60 cells at 10 uM measured after 2 hrs by Immunoblotting analysis; type: cell-based
Sequence of Nuclear factor NF-kappa-B complex (Homo sapiens) (P19838 whole entry, looked up): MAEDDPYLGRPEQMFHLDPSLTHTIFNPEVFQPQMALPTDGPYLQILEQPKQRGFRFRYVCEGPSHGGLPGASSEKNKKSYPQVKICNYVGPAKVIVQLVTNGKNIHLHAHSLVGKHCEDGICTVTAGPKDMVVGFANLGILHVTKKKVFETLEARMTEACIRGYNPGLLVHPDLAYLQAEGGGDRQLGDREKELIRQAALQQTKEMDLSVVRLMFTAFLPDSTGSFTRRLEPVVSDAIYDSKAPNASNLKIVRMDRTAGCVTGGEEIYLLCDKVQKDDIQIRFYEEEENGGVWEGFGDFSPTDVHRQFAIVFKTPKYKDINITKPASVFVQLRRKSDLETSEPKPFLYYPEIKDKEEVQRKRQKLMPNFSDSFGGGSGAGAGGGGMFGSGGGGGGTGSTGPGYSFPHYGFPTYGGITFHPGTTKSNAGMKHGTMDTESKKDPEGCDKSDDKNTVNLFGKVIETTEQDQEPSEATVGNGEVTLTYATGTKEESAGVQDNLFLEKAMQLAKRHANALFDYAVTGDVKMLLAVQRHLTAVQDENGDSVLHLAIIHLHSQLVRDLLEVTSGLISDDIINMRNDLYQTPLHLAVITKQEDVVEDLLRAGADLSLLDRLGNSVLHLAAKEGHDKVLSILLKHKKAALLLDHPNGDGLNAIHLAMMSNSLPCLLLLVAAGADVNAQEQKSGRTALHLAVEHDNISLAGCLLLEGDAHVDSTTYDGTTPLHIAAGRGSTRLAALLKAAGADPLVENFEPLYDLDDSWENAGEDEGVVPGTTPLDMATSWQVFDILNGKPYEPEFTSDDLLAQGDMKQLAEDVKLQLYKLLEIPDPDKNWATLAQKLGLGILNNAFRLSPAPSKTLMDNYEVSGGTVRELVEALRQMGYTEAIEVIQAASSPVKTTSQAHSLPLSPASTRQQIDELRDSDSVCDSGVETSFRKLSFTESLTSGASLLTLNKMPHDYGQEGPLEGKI
Sequence of Nuclear factor NF-kappa-B complex (Homo sapiens) (Q00653 whole entry, looked up): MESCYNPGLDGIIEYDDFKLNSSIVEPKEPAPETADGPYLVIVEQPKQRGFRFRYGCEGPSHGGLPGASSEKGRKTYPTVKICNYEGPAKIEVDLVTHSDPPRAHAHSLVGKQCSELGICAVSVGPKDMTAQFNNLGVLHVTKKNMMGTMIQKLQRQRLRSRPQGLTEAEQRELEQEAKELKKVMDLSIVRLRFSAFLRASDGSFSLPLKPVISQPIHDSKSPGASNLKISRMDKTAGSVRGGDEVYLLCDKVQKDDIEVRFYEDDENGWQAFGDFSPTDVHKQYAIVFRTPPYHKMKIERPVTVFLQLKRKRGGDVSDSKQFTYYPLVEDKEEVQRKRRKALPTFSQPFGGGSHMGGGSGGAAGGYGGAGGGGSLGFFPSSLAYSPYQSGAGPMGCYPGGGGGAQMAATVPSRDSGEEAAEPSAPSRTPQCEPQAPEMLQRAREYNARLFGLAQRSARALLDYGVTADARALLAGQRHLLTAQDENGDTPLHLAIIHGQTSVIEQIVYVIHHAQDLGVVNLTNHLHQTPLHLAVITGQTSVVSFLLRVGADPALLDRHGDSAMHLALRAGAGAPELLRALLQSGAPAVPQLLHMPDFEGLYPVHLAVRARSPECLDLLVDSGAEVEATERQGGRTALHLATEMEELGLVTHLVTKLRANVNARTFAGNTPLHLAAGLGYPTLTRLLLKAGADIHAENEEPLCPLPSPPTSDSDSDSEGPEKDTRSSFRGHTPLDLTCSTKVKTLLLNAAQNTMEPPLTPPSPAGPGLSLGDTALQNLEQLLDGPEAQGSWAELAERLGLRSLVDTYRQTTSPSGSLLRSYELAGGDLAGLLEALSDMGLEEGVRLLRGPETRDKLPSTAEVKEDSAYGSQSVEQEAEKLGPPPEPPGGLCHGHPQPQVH
Sequence of Nuclear factor NF-kappa-B complex (Homo sapiens) (Q04206 whole entry, looked up): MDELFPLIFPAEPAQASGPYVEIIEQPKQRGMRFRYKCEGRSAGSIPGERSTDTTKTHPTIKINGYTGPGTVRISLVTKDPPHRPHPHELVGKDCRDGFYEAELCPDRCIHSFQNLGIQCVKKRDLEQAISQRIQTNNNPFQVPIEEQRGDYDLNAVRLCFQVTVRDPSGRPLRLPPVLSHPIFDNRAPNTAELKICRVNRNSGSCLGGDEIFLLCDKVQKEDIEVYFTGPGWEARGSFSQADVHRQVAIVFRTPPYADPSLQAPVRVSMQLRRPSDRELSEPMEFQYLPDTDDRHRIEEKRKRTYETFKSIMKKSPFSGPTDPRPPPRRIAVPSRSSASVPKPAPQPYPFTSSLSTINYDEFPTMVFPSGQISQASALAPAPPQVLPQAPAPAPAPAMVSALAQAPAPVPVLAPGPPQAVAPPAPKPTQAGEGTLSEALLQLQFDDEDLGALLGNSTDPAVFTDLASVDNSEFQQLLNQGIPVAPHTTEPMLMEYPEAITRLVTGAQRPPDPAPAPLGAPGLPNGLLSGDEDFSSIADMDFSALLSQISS
In short: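 HL-60 cells were treated at 10 μM or with DMSO vehicle for 2 h. Phospho-NF-κB and phospho-Erk1/2 were immunoblotted and quantified by densitometry relative to β-tubulin. Data are mean ± SD (n = 2), analysed by one-way ANOVA.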

[7] = tested on: OE33; assay: Cytotoxicity against human OE33 cells assessed as inhibition of cell growth measured after 72 hrs by MTT assay; type: functional, cell-based; details: OE33, 72 h
In short: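 Oesophageal adenocarcinoma lines were exposed to at least 8 increasing concentrations for 72 h. Viability was measured by MTT. IC50 is the mean ± SD of at least three independent experiments.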

[8] = tested on: A549; assay: Cytotoxicity against human A549 cells assessed as inhibition of cell growth measured after 48 hrs by MTT assay; type: functional, cell-based; details: A549, 48 h
[9] = tested on: KYSE-520 cell line; assay: Induction of apoptosis in human KYSE520 cells assessed as increase in apoptotic cells at 3 to 10 uM after 72 hrs by Annexin V-FITC/PI staining based flow cytometry method; type: functional, cell-based; details: dose 3-10 µM
In short: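 KYSE-520 cells were treated at 3 and 10 μM for 72 h, then analysed by flow cytometry after Annexin V/PI dual staining.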

[10] = Cytotoxicity against human Primary oral epithelial cells assessed as inhibition of cell growth measured after 24 hrs by neutral red uptake assay; type: toxicity, cell-based
In short: (§2)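 Neutral red uptake viability test. NIH3T3 fibroblasts or primary human oral epithelial cells were exposed to compound at 0.1 to 120 μM. EC50 was derived, with SD below 5%.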

[11] = tested on: KYSE-520 cell line; assay: Cytotoxicity against human KYSE520 cells assessed as inhibition of cell growth measured after 48 hrs by alamar blue viability assay; type: functional, cell-based; details: KYSE-520, 48 h
In short: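 KYSE-520 oesophageal cells were exposed to at least 8 increasing concentrations for 48 h or 72 h. Viability was read out to give IC50, as the mean ± SD of at least three independent experiments.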

[12] = Mutagenicity in Salmonella typhimurium TA100 in absence of rat liver S9 fraction at 0.3 to 60 uM by AMES test; type: toxicity; details: salmonella enterica subsp. enterica serovar typhimurium, s9, 60 µM; dose 0.3-60 µM
[13] = tested on: NIH3T3; assay: Cytotoxicity against mouse NIH3T3 cells assessed as inhibition of cell growth measured after 24 hrs by neutral red uptake assay; type: functional, cell-based; details: NIH3T3, 24 h; in short: as §2
[14] = tested on: SCC-4; assay: Induction of autophagy in human SCC-4 cells assessed as increase in LC3-II to LC3-I ratio at 10 uM in absence of EBSS measured after 3 hrs by Western blot analysis; type: functional, cell-based
In short: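 SCC4 cells were pre-incubated with or without EBSS for 30 min, then given 10 μM compound, with 10 μM chloroquine as reference, for 3 h. LC3-I/II was assessed by Western blot with GAPDH loading control. The LC3-II/LC3-I ratio came from densitometry, as mean ± SEM of four experiments, with an unpaired one-tailed t-test.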

[15] = tested on: SCC-4; assay: Induction of apoptosis in human SCC-4 cells assessed as increase in apoptotic cells at 2 uM after 48 hrs by Annexin V-FITC/PI staining based flow cytometry method; type: functional, cell-based
In short: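 SCC4 cells were treated at 0.5 or 2 μM for 48 h, then stained with Annexin V/PI and analysed by flow cytometry. Data are mean ± SEM of three independent experiments, with an unpaired one-tailed t-test versus vehicle.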

[16] = Mutagenicity in Salmonella typhimurium TA100 in presence of rat liver S9 fraction at 0.3 to 60 uM by AMES test; type: toxicity, subcellular; details: salmonella enterica subsp. enterica serovar typhimurium, s9, 60 µM; dose 0.3-60 µM
[17] = tested on: HeLa; assay: Induction of morphological changes in human HeLa cells assessed as golgi complex fragmentation at 10 uM incubated for 3 hrs by phalloidin staining based laser scanning confocal microscopic analysis; type: functional, cell-based
In short: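 HeLa cells in growth medium were treated at 1 or 10 μM, with BafA1 300 nM as reference, for 3 h. Cells were fixed in 4% PFA, stained with anti-GM130 for the Golgi and AF647-phalloidin for actin, and imaged by laser scanning confocal microscopy.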

[18] = tested on: SCC-4; assay: Induction of autophagy in human SCC-4 cells assessed as decrease in UlK1 protein level at 10 uM in measured after 24 hrs by Immunoblotting analysis; type: functional, cell-based
In short: (§3)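 SCC4 cells under basal conditions were treated at 10 μM for 24 h. Autophagy-related proteins were immunoblotted, and densitometry was expressed as a ratio normalised to vehicle control.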

[19] = Mutagenicity in Salmonella typhimurium TA98 in absence of rat liver S9 fraction at 0.3 to 60 uM by AMES test; type: toxicity; details: salmonella enterica subsp. enterica serovar typhimurium, s9, 60 µM; dose 0.3-60 µM
[20] = tested on: HeLa; assay: Induction of cell morphological changes in human HeLa cells at 10 uM measured after 3 hrs by LysoTracker Red staining based microscopic analysis; type: functional
In short: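 Living HeLa cells were treated at 10 μM, or with BafA1 at 300 nM, for 3 h, then incubated with 75 nM LysoTracker red. Cells were imaged by spinning disc microscopy at 37 °C, 5% CO2.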

[21] = tested on: SCC-4; assay: Induction of autophagy in human SCC-4 cells assessed as increase in UlK1 phosphorylation at 10 uM in measured after 24 hrs by Immunoblotting analysis; type: functional, cell-based; in short: as §3
[22] = tested on: Emu-TCL1; assay: Induction of apoptosis in mouse Emu-TCL1 cells model of CLL assessed as mitochondrial membrane depolarization at 10 uM after 48 hrs by TMRM dye based flow cytometric analysis; type: functional, cell-based
In short: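 Splenocytes from Eμ-TCL1 leukaemic mice were treated with 10 μM or DMSO vehicle for 48 h, then TMRM-loaded. Flow cytometry gave the percentage of TMRM-low cells as mean ± SD (n = 3).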

[23] = tested on: SCC-4; assay: Cytotoxicity against human SCC-4 cells assessed as reduction in cell viability measured after 48 hrs by alamar blue viability assay; type: functional, cell-based; details: SCC-4, 48 h; in short: as §1

Row | SMILES | Activity [1] | solubility at 24 h [2] [µM] | Activity [3] | Activity [4] | IC50 [5] [µM] | inhibition [6] | IC50 [7] [µM] | IC50 [8] [µM] | Activity [9] | EC50 at 24 h [10] [µM] | IC50 [11] [µM] | Activity [12] | EC50 [13] [µM] | Activity [14] | Activity [15] | Activity [16] | Activity [17] | Activity [18] | Activity [19] | Activity [20] | further results
1 | O=C(OC1=C(c2cccc3ncccc23)Oc2cc3ccccc3cc2-n2cccc21)C1CCNCC1 | Active | 271 (≈ 132 µg/mL) | Non-Toxic | Active | 4.5 | Active | 1.93 | 6.15 | Active | 45 | 1.68 | Non-Toxic | 0.6 | Active | Active | Non-Toxic | Active | Active | Non-Toxic | Active | Activity [21]: Active; Activity [22]: Active; IC50 [23]: 0.85 µM
2 | CN1CCN(C(=O)OC2=C(c3cccc4ncccc34)Oc3cc4ccccc4cc3-n3cccc32)CC1 | Active | 204 (≈ 103 µg/mL) | Non-Toxic | Active | 0.88 | Active | 0.4 | 0.774 | Active | 45 | 3.6 | Non-Toxic | 0.45 | Active | Active | Non-Toxic | Active | Active | Non-Toxic | Active | Activity [21]: Active; Activity [22]: Active; IC50 [23]: 0.54 µM
